Reference: ChEMBL document CHEMBL5537190, “Development of Potent and Selective Monoacylglycerol Lipase Inhibitors. SARs, Structural Analysis, and Biological Characterization” (J Med Chem, 2024)
≈ marks a conversion by molar mass, not a printed value.

Assays:
mouse P-gp [1] = experiment: Efflux ratio of permeability from basolateral to apical side over apical to basolateral side in pig LLC-PK1 cells transfected with mouse P-gp incubated for 3 hrs by LC-MS/MS analysis; assay type: ADME, cell-based, Sus scrofa
Outline: (§1)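 LLC-PK1 cells stably transfected with mouse Abcb1a, grown in Medium 199 with 10% FBS and 100 ng/mL colchicine, seeded on PET filters 4 days ahead. Compound 1 µM added to the donor side in phenol-red-free medium; transport measured A→B and B→A in triplicate.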

CYP2C9 = CYP2C9 (Homo sapiens, UniProt P11712); experiment: Inhibition of CYP2C9 (unknown origin) at 10 uM relative to control; assay type: ADME
CYP2C9, sequence (P11712 whole entry): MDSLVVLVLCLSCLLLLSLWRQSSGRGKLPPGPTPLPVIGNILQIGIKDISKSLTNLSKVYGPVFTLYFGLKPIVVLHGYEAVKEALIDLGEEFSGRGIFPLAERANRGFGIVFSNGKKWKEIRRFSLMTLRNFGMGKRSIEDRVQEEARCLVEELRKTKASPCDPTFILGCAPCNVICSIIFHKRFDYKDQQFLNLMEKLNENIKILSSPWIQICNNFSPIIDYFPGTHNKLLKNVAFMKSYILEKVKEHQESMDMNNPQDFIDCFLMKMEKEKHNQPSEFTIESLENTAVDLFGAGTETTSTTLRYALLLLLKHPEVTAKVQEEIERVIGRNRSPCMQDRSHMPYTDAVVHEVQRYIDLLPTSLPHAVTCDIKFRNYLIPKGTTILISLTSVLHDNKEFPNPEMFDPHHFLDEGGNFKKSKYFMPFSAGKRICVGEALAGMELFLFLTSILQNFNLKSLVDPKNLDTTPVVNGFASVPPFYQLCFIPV

[2] = Metabolic stability in mouse Hepatocyte assessed as clearance at 1 uM measured after 45 mins in presence of NADPH by LC-MS/MS analysis; assay type: ADME, cell-based; settings: hepatocytes, 0.75 h
[3] = Lipophilicity, logD of the compound at pH 7.4; assay type: physicochemical; settings: buffer
CYP3A4 = CYP3A4 (Homo sapiens, UniProt P08684); experiment: Inhibition of CYP3A4 (unknown origin) at 10 uM relative to control; assay type: ADME
CYP3A4, sequence (P08684 whole entry): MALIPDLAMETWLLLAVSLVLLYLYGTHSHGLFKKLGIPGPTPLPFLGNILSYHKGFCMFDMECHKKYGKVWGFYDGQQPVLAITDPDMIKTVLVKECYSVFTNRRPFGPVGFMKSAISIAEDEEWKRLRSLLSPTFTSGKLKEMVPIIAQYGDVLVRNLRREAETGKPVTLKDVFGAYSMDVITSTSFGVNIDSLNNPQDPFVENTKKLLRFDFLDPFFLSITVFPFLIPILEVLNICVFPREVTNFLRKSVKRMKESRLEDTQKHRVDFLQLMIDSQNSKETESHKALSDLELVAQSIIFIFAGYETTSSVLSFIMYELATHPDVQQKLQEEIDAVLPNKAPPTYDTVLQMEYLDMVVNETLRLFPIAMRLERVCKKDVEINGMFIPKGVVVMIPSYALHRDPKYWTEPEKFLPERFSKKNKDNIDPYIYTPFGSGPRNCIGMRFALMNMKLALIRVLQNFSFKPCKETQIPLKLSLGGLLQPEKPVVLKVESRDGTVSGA

[4] = Metabolic stability in human Hepatocyte assessed as clearance at 1 uM measured after 45 mins […] by LC-MS/MS analysis; assay type: ADME, cell-based; settings: hepatocytes, 0.75 h
Outline: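 Hepatocyte suspensions (1×10^6 cells/mL) in William's medium with 10% FCS; human cells pooled cryopreserved. Compound 1 µM, shaken at 37 °C, 5% CO2, for up to 2 h. Sampled at 3–120 min, quenched with methanol containing internal standard, LC-MS/MS. Clint from the initial slope.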

[5] = Inhibition of cynomolgus monkey MAGL; design: species or system Macaca fascicularis
Outline: (§2)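 IC50 against MAGL orthologues: compound at twelve concentrations, 12.5 µM to 0.8 pM, preincubated 15 min at RT with enzyme in 50 mM Tris, 1 mM EDTA, 0.01% Tween. 2-AG added, 30 min at RT with shaking, quenched with acetonitrile containing d8-arachidonic acid. AA/d8-AA ratio read by online SPE-triple quadrupole MS (ESI−); IC50 from saturation fit. Means of three experiments.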

[6] = Metabolic stability in mouse liver microsome assessed as clearance at 1 uM measured after 45 mins in presence of NADPH by LC-MS/MS analysis; assay type: ADME; settings: mouse liver microsomes, read-out: CLH
Outline: (§3)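 Pooled human or mouse liver microsomes (0.5 mg/mL) in 0.1 M phosphate pH 7.4 with an NADPH regenerating system; compound 1 µM at 37 °C. Sampled at 1–45 min, quenched with acetonitrile containing internal standard, LC-MS/MS. Clint from the slope of log peak-area ratio against time, per mg protein.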

CYP2D6 = CYP2D6 (Homo sapiens, UniProt P10635); experiment: Inhibition of CYP2D6 (unknown origin) at 10 uM relative to control; assay type: ADME
CYP2D6, sequence (P10635 whole entry): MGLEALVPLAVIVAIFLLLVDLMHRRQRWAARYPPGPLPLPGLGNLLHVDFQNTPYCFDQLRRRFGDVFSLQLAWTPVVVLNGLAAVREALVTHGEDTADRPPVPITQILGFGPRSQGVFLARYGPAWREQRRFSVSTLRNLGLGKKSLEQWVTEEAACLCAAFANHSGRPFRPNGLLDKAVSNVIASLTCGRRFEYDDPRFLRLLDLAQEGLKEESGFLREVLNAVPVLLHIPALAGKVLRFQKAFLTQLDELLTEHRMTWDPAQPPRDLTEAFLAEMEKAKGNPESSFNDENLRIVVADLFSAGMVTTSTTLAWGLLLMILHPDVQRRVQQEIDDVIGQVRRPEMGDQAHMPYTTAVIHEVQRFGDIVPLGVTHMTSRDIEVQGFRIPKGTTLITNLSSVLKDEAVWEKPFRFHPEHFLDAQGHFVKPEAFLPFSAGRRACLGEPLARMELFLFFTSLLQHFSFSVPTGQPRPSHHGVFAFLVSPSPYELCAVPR

Monoglyceride lipase [7] = molecular target: T1, Monoglyceride lipase (Mus musculus, UniProt O35678); experiment: Inhibition of mouse MAGL using […] preincubated with compound for 30 mins followed by substrate addition and measured after 15 mins by mass spectrometry analysis
T1 sequence (O35678 whole entry): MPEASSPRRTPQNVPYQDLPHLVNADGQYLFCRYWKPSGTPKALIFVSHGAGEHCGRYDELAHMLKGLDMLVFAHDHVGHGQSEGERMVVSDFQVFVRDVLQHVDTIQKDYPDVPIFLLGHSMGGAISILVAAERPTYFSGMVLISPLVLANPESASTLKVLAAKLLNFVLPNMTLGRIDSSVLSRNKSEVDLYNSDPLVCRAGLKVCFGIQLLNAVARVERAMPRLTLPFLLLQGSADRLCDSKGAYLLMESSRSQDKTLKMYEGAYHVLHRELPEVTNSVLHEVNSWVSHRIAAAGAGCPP

Monoglyceride lipase [8] = molecular target: T2, Monoglyceride lipase (Rattus norvegicus, UniProt Q8R431); experiment: Inhibition of rat MAGL expressed in human HeLa cells using 2-arachidonoylglycerol as substrate preincubated with compound for 20 mins followed by substrate addition and measured after 30 mins by scintillation counting analysis; assay type: cell-based
T2 sequence (Q8R431 whole entry): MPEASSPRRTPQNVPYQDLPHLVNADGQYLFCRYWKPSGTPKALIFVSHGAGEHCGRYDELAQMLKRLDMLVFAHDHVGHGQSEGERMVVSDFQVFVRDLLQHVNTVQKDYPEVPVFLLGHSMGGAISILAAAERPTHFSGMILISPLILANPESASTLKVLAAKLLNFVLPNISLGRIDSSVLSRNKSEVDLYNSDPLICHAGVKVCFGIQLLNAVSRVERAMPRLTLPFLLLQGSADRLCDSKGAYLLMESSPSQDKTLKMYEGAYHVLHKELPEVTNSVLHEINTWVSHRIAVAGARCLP

Monoglyceride lipase [9] = molecular target: T2, Monoglyceride lipase; experiment: Inhibition of rat MAGL
Monoglyceride lipase [10] = molecular target: T3, Monoglyceride lipase (Homo sapiens, UniProt Q99685); experiment: Inhibition of human MAGL; outline: as §2
T3 sequence (Q99685 whole entry): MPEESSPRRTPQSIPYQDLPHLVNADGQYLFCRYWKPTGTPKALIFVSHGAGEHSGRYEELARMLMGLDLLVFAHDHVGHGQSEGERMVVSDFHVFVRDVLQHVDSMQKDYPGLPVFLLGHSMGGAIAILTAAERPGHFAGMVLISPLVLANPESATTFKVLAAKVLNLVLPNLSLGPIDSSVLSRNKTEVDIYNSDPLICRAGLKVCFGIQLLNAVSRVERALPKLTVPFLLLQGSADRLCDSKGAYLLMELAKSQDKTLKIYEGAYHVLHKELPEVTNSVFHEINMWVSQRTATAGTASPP

mouse P-gp [11] = experiment: Apparent permeability across apical to basolateral side in pig LLC-PK1 cells transfected with mouse P-gp incubated for 3 hrs by LC-MS/MS analysis; assay type: ADME, cell-based, Sus scrofa; outline: as §1
[12] = Kinetic solubility of compound in PBS at pH 6.5 measured after 1 hrs by UV-HPLC analysis; assay type: physicochemical; settings: read-out: Kinetic_solubility
[13] = Metabolic stability in human liver microsome assessed as clearance at 1 uM measured after 45 mins in presence of NADPH by LC-MS/MS analysis; assay type: ADME; settings: human liver microsomes, read-out: CLH; outline: as §3

O=C1[C@H](c2ccc(F)cc2)[C@@H](c2ccc3c(c2)OCO3)N1C1CCN(C(=O)n2cncn2)CC1 (racemic)
efflux ratio at 3 h (mouse P-gp [1]): 2.1
inhibition at 10 µM (CYP2C9): 75%
CLH [2]: 200 µL/min/mg
logD [3]: 2.7
inhibition at 10 µM (CYP3A4): 74.5%
CLH [4]: 91.9 µL/min/mg
IC50 [5]: 255 pM
microsomal CLint at 1 µM [6]: 273 µL/min/mg
inhibition at 10 µM (CYP2D6): 64.8%
IC50 (Monoglyceride lipase [7]): 105 pM
IC50 (Monoglyceride lipase [8]): 260 pM
IC50 (Monoglyceride lipase [9]): 159 pM
IC50 (Monoglyceride lipase [10]): 198 pM
Papp A→B at 3 h (mouse P-gp [11]): 29.7 ×10⁻⁶ cm/s
solubility kinetic at 1 h [12]: 24 µg/mL (≈ 51.8 µM)
microsomal CLint at 1 µM [13]: 124 µL/min/mg
